# From PubChem BioAssay
# Shown are actives, neighbours in structure and some others; about 2.7% of the full set was active somewhere.
# PAFAH2 inh: PAFAH2 (human) inhibition | Q99487 | recombinant PAFAH2, FP-rhodamine activity probe, fluorescence polarization | inhibition, % at 3.39 µM | 340,000 tested, 0.99% active | AID 492956;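 active = inhibition above the mean over all tested compounds plus 3 SD, cut at about 30% in these data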;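 note: inhibitors block probe labeling of enzyme so polarization drops; 0% = enzyme with DMSO and 100% = wells lacking PAFAH2 protein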
# RBBP9 inhibitor: human RBBP9 hydrolase inhibition | O75884 | recombinant RBBP9, FP-Rh probe fluorescence polarization | inhibition, % at 7.94 µM | 220,000 tested, 0.2% active | AID 1515;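 active = inhibition above the campaign mean of all tested compounds plus 3 SD, cut at about 14% in these data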;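 note: plate controls were DMSO wells with RBBP9 for no effect and wells lacking RBBP9 protein for full effect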
# Target sequence (O75884 whole entry, looked up): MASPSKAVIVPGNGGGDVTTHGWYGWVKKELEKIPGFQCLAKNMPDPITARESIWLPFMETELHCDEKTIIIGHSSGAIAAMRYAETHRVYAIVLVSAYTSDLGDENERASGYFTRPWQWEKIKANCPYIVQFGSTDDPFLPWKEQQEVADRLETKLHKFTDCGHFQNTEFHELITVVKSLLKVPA
#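 System: RBBP9 protein / Quantity: 2.5 µM RBBP9 dispensing solution, before mixing / Also added: Serine-hydrolase probe FP-Rh, 375 nM pre-mixing / Dosing: 7.94 µM single dose, 0.794% DMSO / Timing: enzyme-compound preincubation 30 min, then probe labeling 45 min, 25 °C / Signal: FP readout at 525/598 nm / Controls: DMSO-treated enzyme wells and wells lacking RBBP9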
# pPAFAH FP inh: pPAFAH (human) enzyme inhibition | recombinant pPAFAH, FP-rhodamine probe fluorescence polarization | inhibition, % at 3.39 µM | 330,000 tested, 1.5% active | AID 463082;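 active = inhibition above the mean inhibition across the screen plus 3 SD, cut at about 25% in these data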;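 note: inhibitors block binding of the rhodamine activity-based probe so polarization drops; 0% = enzyme with DMSO and 100% = wells lacking pPAFAH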
# PAFAH1B3 inh: PAFAH1B3 (human) inhibition | inhibition, % at 3.39 µM | 340,000 tested, 0.28% active | recombinant PAFAH1B3, FP-rhodamine probe, fluorescence polarization | Q15102;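 active = inhibition above the screen-wide average of all tested compounds plus 3 SD, cut at about 25% in these data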;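 note: 0% = enzyme with DMSO only and 100% = wells lacking PAFAH1B3 protein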
# Target sequence (Q15102 whole entry, looked up): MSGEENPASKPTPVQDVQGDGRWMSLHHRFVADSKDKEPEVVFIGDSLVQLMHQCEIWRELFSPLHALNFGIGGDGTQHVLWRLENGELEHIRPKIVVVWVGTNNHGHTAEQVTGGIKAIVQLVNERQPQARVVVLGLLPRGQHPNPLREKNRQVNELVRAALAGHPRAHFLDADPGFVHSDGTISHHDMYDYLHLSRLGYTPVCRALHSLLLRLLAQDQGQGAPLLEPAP
# PAFAH1B2 inh: PAFAH1B2 (human) inhibition | inhibition, % at 3.39 µM | recombinant PAFAH1B2, FP-rhodamine activity probe, fluorescence polarization | P68402 | AID 492953 | 340,000 tested, 1.2% active;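 active = inhibition above the mean of all tested compounds plus 3 SD, cut at about 24% in these data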;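 note: 0% = enzyme with DMSO and 100% = wells lacking PAFAH1B2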
# Target sequence (P68402 whole entry, looked up): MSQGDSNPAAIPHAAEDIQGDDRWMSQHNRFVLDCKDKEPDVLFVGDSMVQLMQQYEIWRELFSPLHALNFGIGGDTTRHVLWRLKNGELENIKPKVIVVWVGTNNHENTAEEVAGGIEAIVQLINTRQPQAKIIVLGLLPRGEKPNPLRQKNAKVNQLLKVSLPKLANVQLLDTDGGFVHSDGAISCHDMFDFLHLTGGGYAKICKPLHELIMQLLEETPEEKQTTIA
# * hit, by the source's call; x = not tested or not shown.
SMILES,PAFAH2 inh,RBBP9 inhibitor,pPAFAH FP inh,PAFAH1B3 inh,PAFAH1B2 inh
CC(OCC(O)CN(C)Cc1nc2ccccc2c(=O)[nH]1)c1ccc(Cl)cc1 (stereo unspecified),1.3,-5.0,6.6,-2.8,27.8*
O=C(Cc1c(C(=O)O)[nH]c2ccccc12)NCCN1CCN(c2cccc(Cl)c2)CC1,0.6,-10.1,4.5,9.3,24.8*
CCOC(=O)c1c(-c2ccccc2)csc1NC(=O)C1CCCO1 (stereo unspecified),-2.2,4.2,0.5,-5.7,-6.8
N[C@@H](Cc1c[nH]c2ccc(O)cc12)C(=O)O,-1.4,x,10.1,-5.2,-0.7
O=C(Nc1cc(S(=O)(=O)Nc2ccc(Cl)cc2)ccc1O)c1ccc(S(=O)(=O)N2CCCCCC2)cc1,-10.8,-12.8,30.1*,-4.6,-5.8
CCN(CC)CCNC(=O)/C(=C/c1cn(C)c2ccccc12)NC(=O)c1ccc(OC)c(OC)c1,-3.1,5.0,-6.2,5.2,3.7
CC(C)OC(=O)CC(=O)CSc1nc2c(cc1C#N)CCC2,3.7,5.2,3.1,8.5,2.5
COC(=O)c1ccc(Cn2nc([N+](=O)[O-])c(Br)c2C)cc1,3.1,1.3,16.2,0.9,4.5
CCCCCC(=O)Nc1cc(S(=O)(=O)O)cc2cc(S(=O)(=O)O)cc(O)c12,56.8*,x,x,34.8*,17.3
CN(C)c1ccc(CNCc2cccnc2)cc1,x,x,5.0,x,x
CC1=CC(=O)C=C/C1=C(/c1ccc(O)cc1C)c1ccccc1S(=O)(=O)O,-0.9,x,16.6,2.4,26.3*
COC(=O)\C(C(C)=O)=C(/C=C/C=C/C=C/N(C)C)N(C)C,-2.0,-7.4,31.7*,-5.3,-4.4
O=C(NNS(=O)(=O)c1ccc(Cl)cc1)c1ccc(S(=O)(=O)N2CCCCC2)cc1,-7.2,-0.7,-0.1,0.2,11.3
CC(Sc1nn(-c2ccc(F)cc2)c(=S)s1)C(=O)c1c(N)n(C)c(=O)n(C)c1=O (stereo unspecified),6.6,x,29.8*,1.4,2.8
N#C/C(=C\c1ccc(O)c([N+](=O)[O-])c1)c1nc2ccccc2s1,44.4*,-5.8,x,31.1*,30.3*
COc1ccc(Nc2nc(N)c(C(=O)c3ccc(F)cc3)s2)cc1,3.5,x,30.6*,7.7,8.2
O=C(CN1CCN(S(=O)(=O)c2ccc(Br)cc2)CC1)N/N=C/c1ccco1,12.8,-0.1,4.0,3.8,29.9*
O=C(NC(Cc1ccccc1)C(=O)O)/C(=C\c1ccc(Cl)cc1)NC(=O)c1ccco1 (stereo unspecified),7.3,x,0.3,8.7,3.8
CCc1nnc(NS(=O)(=O)c2ccc(NCc3cc(Cl)ccc3O)cc2)s1,5.3,x,-5.9,8.2,1.7
COc1cccc(Nc2nc(N)c([N+](=O)[O-])c(N3CCOCC3)n2)c1,-0.5,x,0.2,3.5,4.9
CC1CCCC(NC(=O)COC(=O)c2ccc([N+](=O)[O-])s2)C1C (stereo unspecified),65.6*,x,16.4,53.2*,14.9
Oc1ccc(N=Nc2ccc3c(c2)OCCO3)c2ncccc12,-1.8,-1.1,27.8*,8.7,5.3
O=C(O)C1=CC(=C(c2ccc(O)c(C(=O)O)c2)c2ccc(O)c(C(=O)O)c2)C=CC1=O,x,x,65.7*,x,x
O=C(COC(=O)c1cccnc1)NC1CCCc2ccccc21 (stereo unspecified),2.8,-14.0,x,1.2,-0.1
O=C1NN(c2ccc(Cl)c(Cl)c2)C(=O)/C1=C/c1cccc(OC(=O)c2cccs2)c1,x,0.3,57.0*,x,x
SMILES,PAFAH2 inh,RBBP9 inhibitor,pPAFAH FP inh,PAFAH1B3 inh,PAFAH1B2 inh
N#Cc1c(N)[nH]c2ccc(Sc3ccccc3)cc12,7.2,x,x,13.9,35.1*
CCN(C(=O)Cn1cnc2c(nc3n2CCCCC3)c1=O)c1cccc(Cl)c1,-1.2,x,3.2,5.9,5.3
O=c1[nH]c2c(s1)C(c1ccc(O)cc1)C1C3CCC(C3)C1S2 (stereo unspecified),-2.1,-10.7,10.3,5.8,27.4*
O=c1[nH]nc(SCc2ccccc2)n1C1CC2C=CC1C2 (stereo unspecified),-6.7,-7.3,8.2,0.8,25.9*
Cc1cc(C(=O)NN=C2CCCC2)c2ccccc2n1,11.1,x,-1.7,3.6,-1.4
O=C(O)c1cc(O)c2c(c1)[C@@H]([C@H]1c3cc(C(=O)O)cc(O)c3C(=O)c3c(O[C@@H]4O[C@H](CO)[C@@H](O)[C@H](O)[C@H]4O)cccc31)c1cccc(OC3O[C@H](CO)[C@@H](O)[C@H](O)[C@H]3O)c1C2=O (stereo partly specified),86.0*,x,96.9*,75.9*,78.3*
CC(C)N(CCCNC(=O)c1ccc(CS(=O)(=O)c2c(Cl)cccc2Cl)o1)Cc1ccccc1,-2.9,x,1.1,-5.1,-3.4
COc1ccc(C(C(=O)NCC2CCCO2)N(Cc2cccs2)C(=O)c2snc(C(N)=O)c2N)cc1 (stereo unspecified),0.2,x,0.5,-4.9,-0.4
O=C1NN(c2ccccc2)C(=O)/C1=C\c1cccc(OC(=O)c2cccs2)c1,26.7,-2.2,14.0,7.4,19.1
CN(C)S(=O)(=O)c1ccc(C(=O)OCC(=O)Nc2ccc3c(c2)OCO3)cc1,-3.6,x,3.9,5.2,1.9
CCOC(=O)CC(=O)NC(CC(=O)OC)c1ccc(C(C)C)cc1 (stereo unspecified),6.3,2.1,-0.3,6.1,28.5*
CC(C)C(CCNCc1ccccn1)c1ccc(Cl)cc1 (stereo unspecified),45.2*,x,4.3,34.6*,45.0*
CN(CCOc1ccc(Cl)cc1)C(=O)c1cc(-c2ccco2)nc2ccccc12,6.5,x,25.6*,2.2,10.6
COc1ccccc1C(=O)COC(=O)Cn1c(C)csc1=O,4.3,x,-0.2,7.9,2.1
CC(OC(=O)C1=COCCO1)C(=O)Nc1ncc(Cl)cc1Cl (stereo unspecified),1.1,x,x,-5.6,46.7*
O=C(Nc1nc(-c2ccco2)c(-c2ccco2)s1)c1cnccn1,x,x,33.1*,x,x
CCN(C1CCCCC1)S(=O)(=O)c1ccc(S(=O)(=O)NCCc2ccncc2)cc1,6.6,0.7,9.8,10.9,25.1*
CCOc1ccc(C(C)=O)cc1Cn1nc(C(=O)O)c2ccccc2c1=O,-5.9,-8.2,2.3,2.3,4.4
C[C@H]1C(=O)N(C)CCN1C(=O)c1cccc(OC2CCN(CC(C)(C)C)CC2)c1,6.3,x,5.4,-4.4,-1.1
COc1cc(/C=C2/SC(=S)NC2=O)ccc1OS(=O)(=O)c1ccc(C)cc1,-4.9,-19.0,5.1,-5.1,43.0*
COc1ccc(CNC(=O)CN2C(=O)COc3ccc(S(=O)(=O)N4CCC(C)CC4)cc32)cc1,4.3,x,3.0,17.5,-0.4
COc1ccc(C2/C=C\CN(Cc3ccco3)CC(=O)N2Cc2ccc(F)cc2)cc1 (stereo unspecified),2.4,x,6.6,3.6,-0.4
O=C(NCCc1ccc(Cl)cc1Cl)c1ccc2nc[nH]c2c1,-1.1,x,-2.2,9.8,28.6*
O=C(NNC(=O)c1ccc2ccccc2c1O)Nc1ccc(F)cc1,-5.6,x,17.6,18.6,5.1
O=C(Nc1ccccc1Cl)C(=O)c1cn(CC(=O)N2CCOCC2)c2ccccc12,4.3,x,-9.7,-5.3,0.0
COC1=C(Br)C(=O)c2ncccc2C1=O,48.1*,x,x,57.5*,17.0
C=C(C)CN(CC)c1nc(N)c2c(N)nc3c(c2c1C#N)CC(=O)N3C12CC3CC(CC(C3)C1)C2,12.9,-0.6,15.6,10.6,4.6
COC(=O)/C(C(C)=O)=C(\C=C\N(C)C)N(C)C,-7.9,2.0,2.1,-1.0,-0.1
